Experimental data gathered from unrelated publications.
Lines come from different studies, so protocols differ.
Nos2: Nitric oxide synthase, inducible (Nos2, Mus musculus, UniProt P29477)
STK38: Serine/threonine-protein kinase 38 (STK38, Homo sapiens, UniProt Q15208)

SMILES | target | observed | mode | technique | tested at | measurement | value
Nc1ncc(-c2nc(N3CCOCC3)nc(N3CCOCC3)n2)c(C(F)F)n1 | Proto-oncogene tyrosine-protein kinase receptor Ret (RET, Homo sapiens, UniProt P07949, M918T) | binding |  | competition with immobilised ligand | 10 µM | remaining binding | 78%
c1ccc(C(NCCNC(c2ccccc2)c2ccccc2)c2ccccc2)cc1 | Nos2 | enzyme activity | inhibitor |  | 10 µM | inhibition | 3%
Cc1sc2c(c1C)C(c1ccc(Cl)cc1)=N[C@@H](CC(=O)OC(C)(C)C)c1nnc(C)n1-2 | Stimulator of interferon genes protein (STING1, Homo sapiens, UniProt Q86WV6, H232R) | thermal stability |  | DSF | 50 µM | ΔTm | -0.5 °C
Cc1nn(C)cc1-c1nc2c(N3CCN(Cc4ccc(Cl)cc4)CC3)c(Cl)cnc2[nH]1 | STK38 | binding |  | competition with immobilised ligand | 1 µM | remaining binding | 86%
COc1ncccc1-c1cnn2ccc(N3CCN(C(=O)OC(C)C)CC3)nc12 | STK38 | binding |  | competition with immobilised ligand | 1 µM | remaining binding | 84%
COc1cc(Nc2ncc(F)c(Nc3ccc4c(n3)NC(=O)C(C)(C)O4)n2)cc(OC)c1OC | Citron Rho-interacting kinase (CIT, Homo sapiens, UniProt O14578) | binding |  |  | 10 µM | inhibition | 99%
C#Cc1n[nH]c2c(-c3cn(C(C)c4ccccn4)c(=O)[nH]c3=O)cc(F)cc12 (centres unmarked) | Proto-oncogene tyrosine-protein kinase receptor Ret (RET, Homo sapiens, UniProt P07949, V804L) | enzyme activity | inhibitor |  | 1 µM | inhibition | 4.9%
C[C@H](C(=O)N[C@H]1COc2ccccc2[C@@H]1S(C)(=O)=O)c1ccc(F)cc1 | Nos2 | enzyme activity | inhibitor |  | 10 µM | inhibition | 3%
